Columns and labels:
Format in all cases: functional
[1] = test system: Peptoniphilus asaccharolyticus; test: Antimicrobial activity against Peptoniphilus asaccharolyticus after 48 hrs by agar dilution method in presence of 4 ug/ml beta-lactamase inhibitor Tazobactam
Procedure, shortened: (§1)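 CLSI agar dilution (M11-A7); inoculum 10^5 CFU applied by replicator; plates incubated anaerobically 48 h at 37°C. For piperacillin-tazobactam, tazobactam held constant at 4 μg/ml.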

[2] = test system: Actinomyces israelii; test: Antimicrobial activity against Actinomyces israelii assessed as percent resistant isolates after 48 hrs by agar dilution method in presence of 4 ug/ml beta-lactamase inhibitor Tazobactam
Procedure, shortened: (§2)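 CLSI agar dilution on recent Korean clinical anaerobe isolates. Inoculum 10^5 CFU per spot by replicator. Plates incubated in an anaerobic chamber at 37°C for 48 h. For piperacillin plus tazobactam, tazobactam was held constant at 4 μg/ml. Resistance and susceptibility rates derived from MICs.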

[3] = test system: Actinomyces israelii; test: Antimicrobial activity against Actinomyces israelii after 48 hrs by agar dilution method in presence of 4 ug/ml beta-lactamase inhibitor Tazobactam
Procedure, shortened: (§3)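 MICs by CLSI agar dilution for piperacillin combined with tazobactam, with tazobactam held constant at 4 μg/ml. Clinical anaerobe isolates inoculated at 10^5 CFU by Steers replicator. Plates kept in an anaerobic chamber at 37°C for 48 h.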

[4] = test system: Bacteroides caccae; test: Antimicrobial activity against Bacteroides caccae after 48 hrs by agar dilution method in presence of 4 ug/ml beta-lactamase inhibitor Tazobactam; procedure, shortened: as §3
[5] = test system: Eubacterium sp.; test: Antimicrobial activity against Eubacterium sp. assessed as percent resistant isolates after 48 hrs by agar dilution method in presence of 4 ug/ml beta-lactamase inhibitor Tazobactam; procedure, shortened: as §2
[6] = test system: Prevotella intermedia; test: Antimicrobial activity against Prevotella intermedia assessed as percent resistant isolates after 48 hrs by agar dilution method in presence of 4 ug/ml beta-lactamase inhibitor Tazobactam; procedure, shortened: as §2
[7] = test system: Parabacteroides distasonis; test: Antimicrobial activity against Bacteroides distasonis after 48 hrs by agar dilution method in presence of 4 ug/ml beta-lactamase inhibitor Tazobactam; procedure, shortened: as §3
[8] = test system: Bacteroides thetaiotaomicron; test: Antimicrobial activity against Bacteroides thetaiotaomicron assessed as percent susceptible isolates after 48 hrs by agar dilution method in presence of 4 ug/ml beta-lactamase inhibitor Tazobactam
[9] = test system: Bacteroides fragilis; test: Antimicrobial activity against Bacteroides fragilis after 48 hrs by agar dilution method in presence of 4 ug/ml beta-lactamase inhibitor Tazobactam; procedure, shortened: as §3
[10] = test system: Prevotella bivia; test: Antimicrobial activity against Prevotella bivia assessed as percent resistant isolates after 48 hrs by agar dilution method in presence of 4 ug/ml beta-lactamase inhibitor Tazobactam; procedure, shortened: as §2
[11] = test system: Bacteroides ovatus; test: Antimicrobial activity against Bacteroides ovatus assessed as percent susceptible isolates after 48 hrs by agar dilution method in presence of 4 ug/ml beta-lactamase inhibitor Tazobactam
[12] = test system: Eubacterium sp.; test: Antimicrobial activity against Eubacterium sp. after 48 hrs by agar dilution method in presence of 4 ug/ml beta-lactamase inhibitor Tazobactam; procedure, shortened: as §1
[13] = test system: Bacteroides ovatus; test: Antimicrobial activity against Bacteroides ovatus after 48 hrs by agar dilution method in presence of 4 ug/ml beta-lactamase inhibitor Tazobactam; procedure, shortened: as §3
[14] = test system: Bacteroides thetaiotaomicron; test: Antimicrobial activity against Bacteroides thetaiotaomicron assessed as percent resistant isolates after 48 hrs by agar dilution method in presence of 4 ug/ml beta-lactamase inhibitor Tazobactam; procedure, shortened: as §2
[15] = test system: Bifidobacterium sp.; test: Antimicrobial activity against Bifidobacterium sp. assessed as percent resistant isolates after 48 hrs by agar dilution method in presence of 4 ug/ml beta-lactamase inhibitor Tazobactam; procedure, shortened: as §2
[16] = test system: Phocaeicola vulgatus; test: Antimicrobial activity against Bacteroides vulgatus assessed as percent resistant isolates after 48 hrs by agar dilution method in presence of 4 ug/ml beta-lactamase inhibitor Tazobactam; procedure, shortened: as §2
[17] = test system: Parabacteroides distasonis; test: Antimicrobial activity against Bacteroides distasonis assessed as percent susceptible isolates after 48 hrs by agar dilution method in presence of 4 ug/ml beta-lactamase inhibitor Tazobactam
[18] = test system: Prevotella intermedia; test: Antimicrobial activity against Prevotella intermedia after 48 hrs by agar dilution method in presence of 4 ug/ml beta-lactamase inhibitor Tazobactam; procedure, shortened: as §1
[19] = test system: Anaerococcus prevotii; test: Antimicrobial activity against Anaerococcus prevotii assessed as percent susceptible isolates after 48 hrs by agar dilution method in presence of 4 ug/ml beta-lactamase inhibitor Tazobactam
[20] = test system: Bacteroides ovatus; test: Antimicrobial activity against Bacteroides ovatus assessed as percent resistant isolates after 48 hrs by agar dilution method in presence of 4 ug/ml beta-lactamase inhibitor Tazobactam; procedure, shortened: as §2
[21] = test system: Fusobacterium nucleatum; test: Antimicrobial activity against Fusobacterium nucleatum after 48 hrs by agar dilution method in presence of 4 ug/ml beta-lactamase inhibitor Tazobactam; procedure, shortened: as §1
[22] = test system: Phocaeicola vulgatus; test: Antimicrobial activity against Bacteroides vulgatus after 48 hrs by agar dilution method in presence of 4 ug/ml beta-lactamase inhibitor Tazobactam; procedure, shortened: as §3
[23] = test system: Fusobacterium mortiferum; test: Antimicrobial activity against Fusobacterium mortiferum after 48 hrs by agar dilution method in presence of 4 ug/ml beta-lactamase inhibitor Tazobactam; procedure, shortened: as §1
[24] = test system: Schaalia odontolytica; test: Antimicrobial activity against Actinomyces odontolyticus assessed as percent susceptible isolates after 48 hrs by agar dilution method in presence of 4 ug/ml beta-lactamase inhibitor Tazobactam; conditions: pooled result: one value given for 8 cell lines, strains, targets or settings
[25] = test system: Bacteroides caccae; test: Antimicrobial activity against Bacteroides caccae assessed as percent susceptible isolates after 48 hrs by agar dilution method in presence of 4 ug/ml beta-lactamase inhibitor Tazobactam
[26] = test system: Bifidobacterium adolescentis; test: Antimicrobial activity against Bifidobacterium adolescentis after 48 hrs by agar dilution method in presence of 4 ug/ml beta-lactamase inhibitor Tazobactam; procedure, shortened: as §3
[27] = test system: Fusobacterium necrogenes; test: Antimicrobial activity against Fusobacterium necrogenes after 48 hrs by agar dilution method in presence of 4 ug/ml beta-lactamase inhibitor Tazobactam; procedure, shortened: as §1
[28] = test system: Bacteroides thetaiotaomicron; test: Antimicrobial activity against Bacteroides thetaiotaomicron after 48 hrs by agar dilution method in presence of 4 ug/ml beta-lactamase inhibitor Tazobactam; procedure, shortened: as §3
[29] = test system: Prevotella bivia; test: Antimicrobial activity against Prevotella bivia assessed as percent susceptible isolates after 48 hrs by agar dilution method in presence of 4 ug/ml beta-lactamase inhibitor Tazobactam; procedure, shortened: as §1
[30] = test system: Actinomyces naeslundii; test: Antimicrobial activity against Actinomyces naeslundii assessed as percent resistant isolates after 48 hrs by agar dilution method in presence of 4 ug/ml beta-lactamase inhibitor Tazobactam; procedure, shortened: as §2
[31] = test system: Peptostreptococcus anaerobius; test: Antimicrobial activity against Peptostreptococcus anaerobius after 48 hrs by agar dilution method in presence of 4 ug/ml beta-lactamase inhibitor Tazobactam; procedure, shortened: as §1
[32] = test system: Anaerococcus prevotii; test: Antimicrobial activity against Anaerococcus prevotii assessed as percent resistant isolates after 48 hrs by agar dilution method in presence of 4 ug/ml beta-lactamase inhibitor Tazobactam; procedure, shortened: as §2
[33] = test system: Peptoniphilus asaccharolyticus; test: Antimicrobial activity against Peptoniphilus asaccharolyticus assessed as percent susceptible isolates after 48 hrs by agar dilution method in presence of 4 ug/ml beta-lactamase inhibitor Tazobactam; procedure, shortened: as §1
[34] = test system: Clostridioides difficile; test: Antimicrobial activity against Clostridium difficile after 48 hrs by agar dilution method in presence of 4 ug/ml beta-lactamase inhibitor Tazobactam; procedure, shortened: as §1

## CCN1CCN(C(=O)N[C@@H](C(=O)N[C@@H]2C(=O)N3[C@@H]2SC(C)(C)[C@@H]3C(=O)O)c2ccccc2)C(=O)C1=O [PIPERACILLIN]
[1]
  MIC50: ≤ 0.03 µg/mL
  MIC90: 0.06 µg/mL
[2]
  Activity: 0%
[3]
  MIC50: 0.5 µg/mL
  MIC90: 8 µg/mL
[4]
  MIC50: 8 µg/mL
  MIC90: 64 µg/mL
[5]
  Activity: 0%
[6]
  Activity: 0%
[7]
  MIC50: 8 µg/mL
  MIC90: 64 µg/mL
[8]
  Activity: 89%
[9]
  MIC50: 1 µg/mL
  MIC90: 4 µg/mL
[10]
  Activity: 0%
[11]
  Activity: 89%
[12]
  MIC50: 0.5 µg/mL
  MIC90: 8 µg/mL
[13]
  MIC50: 8 µg/mL
  MIC90: 64 µg/mL
[14]
  Activity: 7%
[15]
  Activity: 0%
[16]
  Activity: 7%
[17]
  Activity: 89%
[18]
  MIC50: ≤ 0.03 µg/mL
  MIC90: ≤ 0.03 µg/mL
[19]
  Activity: 100%
[20]
  Activity: 7%
[21]
  MIC: 0.03 µg/mL
[22]
  MIC50: 8 µg/mL
  MIC90: 64 µg/mL
[23]
  MIC: 0.03 µg/mL
[24]
  Activity: 92%
[25]
  Activity: 89%
[26]
  MIC50: 0.5 µg/mL
  MIC90: 8 µg/mL
[27]
  MIC: 0.03 µg/mL
[28]
  MIC50: 8 µg/mL
  MIC90: 64 µg/mL
[29]
  Activity: 100%
[30]
  Activity: 0%
[31]
  MIC50: 0.25 µg/mL
  MIC90: 16 µg/mL
[32]
  Activity: 0%
[33]
  Activity: 100%
[34]
  MIC50: 4 µg/mL
  MIC90: 8 µg/mL

— ChEMBL document CHEMBL1671716, “Antimicrobial susceptibility patterns for recent clinical isolates of anaerobic bacteria in South Korea” (2010)
